# In ChEMBL document CHEMBL3352044, “Synthesis and structure-activity relationship studies of N-benzyl-2-phenylpyrimidin-4-amine derivatives as potent USP1/UAF1 deubiquitinase inhibitors with anticancer activity against nonsmall cell lung cancer” (J Med Chem, 2014):
# pIC50: −log10 of the molar value.
# Biological target: Ubiquitin carboxyl-terminal hydrolase 1/WD repeat-containing protein 48 (Homo sapiens, UniProt O94782+Q8TAF3)
# Test: Inhibition of human USP1/UAF1 using ubiquitin-rhodamine110 substrate by fluorescence assay
# Details: not given; call rule not given here
# Ubiquitin carboxyl-terminal hydrolase 1/WD repeat-containing protein 48 (Homo sapiens, UniProt O94782+Q8TAF3), sequence (O94782 whole entry): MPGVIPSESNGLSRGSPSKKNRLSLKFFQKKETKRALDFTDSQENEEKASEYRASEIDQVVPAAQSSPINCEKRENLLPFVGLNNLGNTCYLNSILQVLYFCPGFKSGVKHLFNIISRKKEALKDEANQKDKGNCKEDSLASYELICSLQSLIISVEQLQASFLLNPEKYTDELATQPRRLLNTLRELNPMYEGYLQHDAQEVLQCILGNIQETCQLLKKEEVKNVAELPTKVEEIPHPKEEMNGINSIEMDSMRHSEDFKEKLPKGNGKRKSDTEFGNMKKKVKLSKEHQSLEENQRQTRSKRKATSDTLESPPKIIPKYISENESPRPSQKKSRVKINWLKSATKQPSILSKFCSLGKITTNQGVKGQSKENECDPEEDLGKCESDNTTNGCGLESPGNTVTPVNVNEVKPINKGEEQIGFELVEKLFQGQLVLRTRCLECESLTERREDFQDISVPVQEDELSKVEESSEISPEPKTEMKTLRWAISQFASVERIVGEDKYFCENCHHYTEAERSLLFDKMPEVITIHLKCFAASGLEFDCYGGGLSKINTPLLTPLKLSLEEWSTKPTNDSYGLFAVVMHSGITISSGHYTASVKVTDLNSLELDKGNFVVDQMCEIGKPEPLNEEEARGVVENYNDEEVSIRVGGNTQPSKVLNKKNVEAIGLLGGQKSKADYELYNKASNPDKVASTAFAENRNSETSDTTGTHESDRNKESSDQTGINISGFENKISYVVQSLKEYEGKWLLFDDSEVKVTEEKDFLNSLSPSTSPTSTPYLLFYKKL
# Ubiquitin carboxyl-terminal hydrolase 1/WD repeat-containing protein 48 (Homo sapiens, UniProt O94782+Q8TAF3), sequence (Q8TAF3 whole entry): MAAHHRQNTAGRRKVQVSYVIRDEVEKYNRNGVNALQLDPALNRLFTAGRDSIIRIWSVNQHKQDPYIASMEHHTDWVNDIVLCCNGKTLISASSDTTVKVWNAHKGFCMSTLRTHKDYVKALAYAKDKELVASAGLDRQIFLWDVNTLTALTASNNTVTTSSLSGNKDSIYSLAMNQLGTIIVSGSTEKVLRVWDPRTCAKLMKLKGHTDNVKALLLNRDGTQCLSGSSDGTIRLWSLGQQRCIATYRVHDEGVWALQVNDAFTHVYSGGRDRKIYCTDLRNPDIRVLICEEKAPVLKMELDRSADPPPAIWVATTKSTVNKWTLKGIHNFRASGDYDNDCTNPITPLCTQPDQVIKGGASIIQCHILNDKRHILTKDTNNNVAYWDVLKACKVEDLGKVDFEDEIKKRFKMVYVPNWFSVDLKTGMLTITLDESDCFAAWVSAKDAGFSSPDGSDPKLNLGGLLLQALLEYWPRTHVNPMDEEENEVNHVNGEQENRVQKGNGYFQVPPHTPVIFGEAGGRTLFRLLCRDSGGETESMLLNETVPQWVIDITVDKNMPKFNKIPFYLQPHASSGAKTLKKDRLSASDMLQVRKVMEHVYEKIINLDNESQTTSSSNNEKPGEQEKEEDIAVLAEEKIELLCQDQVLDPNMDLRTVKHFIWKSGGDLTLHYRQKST
row,Structure (SMILES),IC50
1,c1cncc(-c2ccc(CNc3nc(-n4ccnc4)nc4ccccc34)cc2)c1,Not Active
2,c1cncc(-c2ccc(CNc3nc(N4CCCC4)nc4ccccc34)cc2)c1,Not Active
3,FC(F)(F)c1ccc(-c2nc(NCc3ccc(-c4cccnc4)cc3)c3ccccc3n2)cc1,Not Active
4,Cc1cnc(-c2ccccc2C(C)C)nc1NCC1CCN(C)CC1,Not Active
5,FC(F)(F)c1cccc(-c2nc(NCc3ccc(-c4cccnc4)cc3)c3ccccc3n2)c1,Not Active
6,c1cncc(-c2ccc(CNc3nc(N4CCOCC4)nc4ccccc34)cc2)c1,Not Active
7,c1cncc(-c2ccc(CNc3nc(C4CCCC4)nc4ccccc34)cc2)c1,Not Active
8,Cc1cnc(-c2ccccc2C2COC2)nc1NCc1ccc(-c2cccnc2)cc1,Not Active

# Biological target: Ubiquitin carboxyl-terminal hydrolase 1/WD repeat-containing protein 48 (Homo sapiens, UniProt O94782)
# Test: as above
# Details: not given
# Ubiquitin carboxyl-terminal hydrolase 1/WD repeat-containing protein 48 (Homo sapiens, UniProt O94782), sequence (O94782 whole entry): as the sequence (O94782 whole entry) above
# Ubiquitin carboxyl-terminal hydrolase 1/WD repeat-containing protein 48 (Homo sapiens, UniProt O94782), sequence (Q8TAF3 whole entry, further chain): as the sequence (Q8TAF3 whole entry) above
row,Structure (SMILES),pIC50
1,Cc1cccc(C(CO)Nc2nc(-c3ccccc3C(C)C)ncc2C)c1 (stereo not given),4.68
2,FC(F)(F)c1ccccc1-c1nc(NCc2ccc(Cl)c(Cl)c2)c2ccccc2n1,4.98
3,Fc1ccccc1-c1nc(NCc2ccc(-c3cccnc3)cc2)c2ccccc2n1,5.19
4,Fc1ccc(CNc2nc(-c3ccccc3C(F)(F)F)nc3ccccc23)cc1,5.47
5,FC(F)(F)c1ccccc1-c1nc(NCc2ccc(-c3cncnc3)cc2)c2ccccc2n1,5.52
6,FC(F)(F)c1ccccc1-c1nc(NCc2ccccc2)c2ccccc2n1,5.51
7,CC(=O)c1ccccc1-c1ncc(C)c(NCc2ccc(-c3cccnc3)cc2)n1,5.06
8,FC(F)(F)c1ccccc1-c1nc(NCc2ccc3c(c2)OCO3)c2ccccc2n1,5.08
9,O=[N+]([O-])c1ccccc1-c1nc(NCc2ccc(-c3cccnc3)cc2)c2ccccc2n1,5.11
10,FC(F)(F)c1ccccc1-c1nc(NCC#Cc2cccnc2)c2ccccc2n1,5.05
11,CC(C)c1ccccc1-c1nc2c(c(NCc3ccc(-c4cccnc4)cc3)n1)CNC2,5.54
12,Cc1cnc(-c2ccccc2C(C)C)nc1NCC1CN(c2cccnc2)C1,4.66
13,FC(F)(F)c1ccccc1-c1nc(NCc2ccc(Cl)cc2)c2ccccc2n1,5.32
14,N#Cc1ccc(CNc2nc(-c3ccccc3C(F)(F)F)nc3ccccc23)cc1,5.24
15,COc1ccc(CNc2nc(-c3ccccc3C(F)(F)F)nc3ccccc23)cc1,5.21
16,Cc1cnc(-c2ccccc2C(C)C)nc1NCC1CCN(C2COC2)CC1,4.87
17,FC(F)(F)c1ccccc1-c1nc(NCc2ccc(-c3ccc(Cl)cc3)cc2)c2ccccc2n1,5.44
18,Cc1cnc(-c2ccccc2C(C)C)nc1NCc1ccc(-c2nnn[nH]2)cc1,5.23
19,Cc1cnc(-c2ccccc2CO)nc1NCc1ccc(-c2cccnc2)cc1,4.98
20,FC(F)(F)c1ccccc1-c1nc(NCc2ccc(N3CCOCC3)cc2)c2ccccc2n1,4.98
21,FC(F)(F)c1cc(-c2ccc(CNc3nc(-c4ccccc4C(F)(F)F)nc4ccccc34)cc2)ccn1,5.31
22,FC(F)(F)c1ccccc1-c1nc(NCc2ccc(-c3ccccc3)cc2)c2ccccc2n1,5.43
23,Cc1ccc(CNc2nc(-c3ccccc3C(F)(F)F)nc3ccccc23)s1,5.29
24,FC(F)(F)c1ccc(CNc2nc(-c3ccccc3C(F)(F)F)nc3ccccc23)cc1,5.05
25,FC(F)(F)c1ccccc1-c1nc(NCc2ccc(-c3cccc(Cl)c3)cc2)c2ccccc2n1,5.57
26,FC(F)(F)c1ccccc1-c1nc(NCc2ccc(C3CCCCC3)cc2)c2ccccc2n1,5.01

# More lines, now with the values ahead:
row,pIC50,Structure (SMILES)
1,7.30,Cc1ccc(-c2ccc(CNc3nc(-c4ccccc4C(C)C)ncc3C)cc2)cn1
2,6.11,CCc1ccccc1-c1nc(NCc2ccc(-c3cccnc3)cc2)c2ccccc2n1
3,6.52,Cc1cnc(-c2ccccc2C(C)C)nc1NCc1ccc(-n2ccnc2)cc1
4,6.57,Cc1cnc(-c2ccccc2C(C)C)nc1NCc1cccs1
5,6.85,Cc1cnc(-c2ccccc2C(C)C)nc1NCC1CCN(c2cnccn2)CC1
6,6.92,Cc1nc(-c2ccccc2C(C)C)nc(NCc2ccc(-c3cccnc3)cc2)c1C
7,6.74,CC(C)c1ccccc1-c1nc(NCc2ccc(-c3cccnc3)cc2)c2ccccc2n1
8,7.15,COc1cnc(-c2ccccc2C(C)C)nc1NCc1ccc(-c2cccnc2)cc1
9,6.74,Cc1cnc(-c2ccccc2C2CCC2)nc1NCc1ccc(-n2ccnn2)cc1
10,6.92,CC(C)c1ccccc1-c1nc(NCc2ccc(-c3cccnc3)cc2)c2nc[nH]c2n1
11,5.68,Clc1ccccc1-c1nc(NCc2ccc(-c3cccnc3)cc2)c2ccccc2n1
12,6.59,CC(C)c1ccccc1-c1nc(NCc2ccc(-c3cccnc3)cc2)c2cccn2n1
13,5.70,Cc1cnc(-c2ccccc2C(C)O)nc1NCc1ccc(-c2cccnc2)cc1 (stereo not given)
14,6.96,CC(C)c1ccccc1-c1nc(NCc2ccc(-c3cccnc3)cc2)c2sccc2n1
15,6.03,COc1ccccc1-c1nc(NCc2ccc(-c3cccnc3)cc2)c2ccccc2n1
16,6.74,Cc1cnc(-c2ccccc2C2CC2)nc1NCc1ccc(-c2cccnc2)cc1
17,6.80,CC(C)c1ccccc1-c1nc2c(c(NCc3ccc(-c4cccnc4)cc3)n1)CCC2
18,5.85,FC(F)c1ccccc1-c1nc(NCc2ccc(-c3cccnc3)cc2)c2ccccc2n1
19,7.15,Cc1cnc(-c2ccccc2C(C)C)nc1NCc1ccc(-c2cccnc2)cc1
20,6.68,Cc1cc(NCc2ccc(-c3cccnc3)cc2)nc(-c2ccccc2C(C)C)n1
21,5.96,Cc1ccccc1-c1nc(NCc2ccc(-c3cccnc3)cc2)c2ccccc2n1

row,pIC50,Structure (SMILES)
1,6.82,CC(C)c1ccccc1-c1nccc(NCc2ccc(-c3cccnc3)cc2)n1
2,6.55,CC(C)c1ccccc1-c1nc(NCc2ccc(-c3cccnc3)cc2)c2ccsc2n1
3,5.80,Brc1ccccc1-c1nc(NCc2ccc(-c3cccnc3)cc2)c2ccccc2n1
4,6.72,CC(C)c1ccccc1-c1ncc(N(C)C)c(NCc2ccc(-c3cccnc3)cc2)n1
5,6.96,CC(C)c1ccccc1-c1ncc(F)c(NCc2ccc(-c3cccnc3)cc2)n1
6,6.23,Cc1cnc(-c2ccccc2C(C)C)nc1NC(C)(C)c1ccc(-n2ccnn2)cc1
7,6.96,CSc1cnc(-c2ccccc2C(C)C)nc1NCc1ccc(-c2cccnc2)cc1
8,6.89,Cc1cccc(CNc2nc(-c3ccccc3C(C)C)ncc2C)c1
9,7.05,Cc1ccc(N2CCC(CNc3nc(-c4ccccc4C(C)C)ncc3C)CC2)cn1
10,6.10,Cc1cnc(-c2ccccc2C(C)C)nc1NCC1CCN(c2cccnc2)C1 (stereo not given)
11,5.89,Cc1cnc(-c2ccccc2C(C)C)nc1NCc1cccnc1
12,7.10,CC(C)c1ccccc1-c1nc(NCc2ccc(-c3cccnc3)cc2)c2occc2n1
13,5.66,FC(F)(F)c1ccccc1-c1nc(NCc2ccc(-c3ccc(Cl)c(Cl)c3)cc2)c2ccccc2n1
14,6.51,CC(C)c1ccccc1-c1ncc(N)c(NCc2ccc(-c3cccnc3)cc2)n1
15,7.10,Cc1cnc(-c2ccccc2C(C)C)nc1NCc1ccc(-c2ccc(F)nc2)cc1
16,6.09,Cc1cnc(-c2ccccc2C(F)F)nc1NCc1ccc(-n2ccnn2)cc1
17,5.96,FC(F)(F)c1ccccc1-c1nc(NCc2ccc(-c3cccnc3)cc2)c2ccccc2n1
18,5.72,FC(F)(F)c1ccccc1-c1nc(NCc2ccc(-c3ccncc3)cc2)c2ccccc2n1
19,6.49,Cc1cnc(-c2ccccc2C(C)C)nc1NCc1ccc(-c2ccnc(C(F)(F)F)c2)cc1
20,6.07,CC(C)c1ccccc1-c1nc2c(c(NCc3ccc(-c4cccnc4)cc3)n1)CCNC2
21,6.12,[2H]C([2H])([2H])C([2H])(c1ccccc1-c1ncc(C)c(NC(C)(C)c2ccc(-n3ccnn3)cc2)n1)C([2H])([2H])[2H]

# Test system: not listed separately
# Test: Cytotoxicity against human H1299 cells assessed as reduction in colony formation at 5 uM after 7 days
# Type: functional
# Details: NCI-H1299, 168 h, read-out: INH
# In short: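 H1299 cells seeded at 200 cells/well, attached overnight, then exposed to 5 μM compound or equal volume DMSO. After 7 days, fixed with 20% methanol and stained with 0.1% crystal violet; percent survival scored versus DMSO control.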
row,Structure (SMILES),inhibition at 5 µM [%]
1,Cc1cnc(-c2ccccc2C(C)C)nc1NCc1ccc(-n2ccnc2)cc1,> 70
2,COc1cnc(-c2ccccc2C(C)C)nc1NCc1ccc(-c2cccnc2)cc1,> 70
3,CC(C)c1ccccc1-c1nc(NCc2ccc(-c3cccnc3)cc2)c2occc2n1,> 70

# Test system: Liver microsome
# Test: Half life in rat liver microsomes in presence of NADPH
# Type: ADME
# Details: not given
# In short: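 Rat liver microsomes with NADPH; half-life in minutes.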
row,Structure (SMILES),t1/2 [min]
1,[2H]C([2H])([2H])C([2H])(c1ccccc1-c1ncc(C)c(NCc2ccc(-n3ccnn3)cc2)n1)C([2H])([2H])[2H],9.5
2,[2H]C([2H])(Nc1nc(-c2ccccc2C([2H])(C([2H])([2H])[2H])C([2H])([2H])[2H])ncc1C)c1ccc(-n2ccnn2)cc1,13
3,[2H]C([2H])(Nc1nc(-c2ccccc2C(C)C)ncc1C)c1ccc(-n2ccnn2)cc1,12
4,[2H]C([2H])([2H])C(c1ccccc1-c1ncc(C)c(NCc2ccc(-n3ccnn3)cc2)n1)C([2H])([2H])[2H],7.9
5,Cc1cnc(-c2ccccc2C2COC2)nc1NCc1ccc(-c2cccnc2)cc1,> 30

# More lines, now with the values ahead:
row,t1/2 [min],Structure (SMILES)
1,5.1,Cc1cnc(-c2ccccc2C2CCC2)nc1NCc1ccc(-n2ccnn2)cc1
2,6.2,Cc1cnc(-c2ccccc2C2CC2)nc1NCc1ccc(-c2cccnc2)cc1
3,5.8,Cc1cnc(-c2ccccc2C(C)C)nc1NCc1ccc(-c2cccnc2)cc1
4,22,Cc1cnc(-c2ccccc2C(C)C)nc1NC(C)(C)c1ccc(-n2ccnn2)cc1
5,21,Cc1cnc(-c2ccccc2C(F)F)nc1NCc1ccc(-n2ccnn2)cc1
6,10,[2H]C([2H])([2H])C([2H])(c1ccccc1-c1ncc(C)c(NC(C)(C)c2ccc(-n3ccnn3)cc2)n1)C([2H])([2H])[2H]
